The record followed here is ChEMBL document CHEMBL4837217, “Design, synthesis, in vitro and in vivo biological evaluation of pyranone-piperazine analogs as potent antileishmanial agents” (Eur J Med Chem, 2021).

In data set [1] the test system is Leishmania donovani. Kind of data set: Antileishmanial activity against amastigote stage of Leishmania donovani MHOM/IN/80/Dd8 harboring luciferase gene infected in mouse J774 cells assessed as parasite growth inhibition at 25 uM incubated for 72 hrs by Steady-Glo reagent based luciferase assay. It is filed as functional. Particulars: MHOM/IN/80/Dd8, J774. The gist of the method: (§1)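 J774 murine macrophages, 4 × 10⁴ cells/well in RPMI with 10% FBS for 24 h, are infected for 24 h at 37 °C, 5% CO₂ with stationary-phase luciferase-transfected L. donovani Dd8 promastigotes at a 1:8 macrophage:parasite ratio. Compounds are dissolved in DMSO. Luminescence is read after Steady-Glo is added in PBS. IC₅₀ is taken from a four-parameter Hill nonlinear regression. Miltefosine is the reference.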

Data set [2] has as its system Leishmania donovani. Kind of data set: Antileishmanial activity against amastigote stage of Leishmania donovani MHOM/IN/80/Dd8 harboring luciferase gene infected in mouse J774 cells assessed as parasite growth inhibition at 50 uM incubated for 72 hrs by Steady-Glo reagent based luciferase assay. It is filed as functional. The note with it: MHOM/IN/80/Dd8, J774. A digest of the protocol:
as §1

Data set [3] deals with Leishmania donovani. Kind of data set: Antileishmanial activity against log phase of Leishmania donovani MHOM/IN/80/Dd8 promastigotes assessed as reduction in cell viability at 25 uM incubated for 72 hrs by MTT assay. The format is functional. The gist of the method: (§2)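 Log-phase luciferase-transfected L. donovani Dd8 promastigotes (M199 + 10% FBS, 24 °C) treated with compounds at 25 and 50 µM in DMSO, with 0.1% DMSO vehicle control. After 72 h, MTT added 4 h. Formazan dissolved in DMSO, read at 570 nm. Percent inhibition reported as mean ± SD of at least three independent experiments in replicate.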
On the technique in general: Tetrazolium dyes change colour on reduction, which living cells bring about.

A short description of data set [4]: Cytotoxicity against mouse J774 cells assessed as reduction in cell viability incubated for 72 hrs by MTT assay. The format is cell-based. The gist of the method: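 J774 macrophages seeded at 1 × 10^5 cells/well overnight, then exposed to graded concentrations (7.81–500 µM) for 72 h at 37 °C, 5% CO2. MTT (5 mg/mL) added for 2 h, formazan solubilized in DMSO and read at 570 nm. CC50 taken as 50% viability loss relative to untreated cells.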

Data set [5] deals with Leishmania donovani. Kind of data set: Antileishmanial activity against amastigote stage of Leishmania donovani MHOM/IN/80/Dd8 harboring luciferase gene infected in mouse J774 cells assessed as parasite killing at 50 to 100 uM incubated for 72 hrs by Steady-Glo reagent based luciferase assay. The format is functional. Particulars: dose 50-100 µM. A digest of the protocol:
as §1

For data set [6], the system named is Leishmania donovani. Kind of data set: Antileishmanial activity against log phase of Leishmania donovani MHOM/IN/80/Dd8 promastigotes assessed as reduction in cell viability at 50 uM incubated for 72 hrs by MTT assay. It is filed as functional. The gist of the method:
as §2

The test system of data set [7] is Leishmania donovani. Kind of data set: Antileishmanial activity against amastigote stage of Leishmania donovani MHOM/IN/80/Dd8 harboring luciferase gene infected in mouse J774 cells assessed as parasite growth inhibition by Giemsa staining based analysis. It is filed as functional, organism-based. Particulars: time 12-72 hrs, TDE = time-dependent effect. A digest of the protocol: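 J774 macrophages are infected for 24 h with stationary-phase luciferase-transfected Dd8 promastigotes at a 1:8 ratio in chamber slides. After compound treatment, cells are fixed and Giemsa-stained, and intracellular amastigotes are counted by microscopy.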

For data set [8], the system named is Leishmania donovani. Kind of data set: Antileishmanial activity against amastigote stage of Leishmania donovani MHOM/IN/80/Dd8 harboring luciferase gene infected in mouse J774 cells assessed as parasite killing incubated for 72 hrs by Steady-Glo reagent based luciferase assay. The format is functional, organism-based. The note with it: dose 3.12-50 µM. The gist of the method: as §1

Data set [9] has as its system Leishmania donovani. Kind of data set: Antileishmanial activity against amastigote stage of Leishmania donovani MHOM/IN/80/Dd8 harboring luciferase gene infected in mouse J774 cells assessed as parasite growth inhibition incubated for 72 hrs by Steady-Glo reagent based luciferase assay. Particulars: MHOM/IN/80/Dd8, J774, 72 h. It is filed as functional, organism-based. A digest of the protocol:
as §1

Data set [10] deals with Leishmania donovani. Kind of data set: Antileishmanial activity against Leishmania donovani MHOM/IN/80/Dd8 infected in BALB/c mouse assessed as reduction in intracellular amastigote burden in spleen at 50 mg/kg, ip for 5 days and measured at 1 week post-treatment by Giemsa staining based assay relative to control. The format is functional. The note with it: time 12.0 day. The gist of the method:
(§3)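 Female BALB/c mice (20–25 g), 5/group, infected iv with 2 × 10^7 stationary-phase L. donovani promastigotes. Infection confirmed at 2 wk, then 50 mg/kg ip daily for 5 consecutive days. Vehicle was 5% DMSO. Sacrificed day 7 post-treatment. Giemsa-stained liver/spleen impression smears counted as amastigotes/1000 nucleated cells, expressed as LDU (amastigotes per nucleated cell × organ weight in mg), compared with untreated infected controls.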

For data set [11], the system named is Leishmania donovani. Kind of data set: Antileishmanial activity against log phase of Leishmania donovani MHOM/IN/80/Dd8 promastigotes assessed as reduction in cell viability by MTT assay. Particulars: time 12-72 hrs, TDE = time-dependent effect. The format is functional, organism-based.
Data set [12] has as its system Leishmania donovani. Kind of data set: Antileishmanial activity against Leishmania donovani MHOM/IN/80/Dd8 infected in BALB/c mouse assessed as reduction in intracellular amastigote burden in liver at 50 mg/kg, ip for 5 days and measured at 1 week post-treatment by Giemsa staining based assay relative to control. The format is functional. Particulars: time 12.0 day. The gist of the method:
as §3

The test system of data set [13] is Splenocyte. Kind of data set: Immunomodulatory activity in BALB/c mouse infected with Leishmania donovani amastigotes assessed as increase in IFN-gamma level in splenocytes supernatants at 25 mg/kg, po for 5 days. It is filed as functional, organism-based. The note with it: time 5.0 day.
In data set [14] the test system is Splenocyte. Kind of data set: Immunomodulatory activity in BALB/c mouse infected with Leishmania donovani amastigotes assessed as increase in IL-12 level in splenocytes supernatants at 25 mg/kg, po for 5 days. It is filed as functional, organism-based. Particulars: time 5.0 day.
Data set [15] concerns Leishmania donovani. Kind of data set: Antileishmanial activity against Leishmania donovani MHOM/IN/80/Dd8 infected in BALB/c mouse assessed as reduction in organ intracellular amastigote burden at 25 mg/kg, po for 5 days and measured at 1 week post-treatment by Giemsa staining based assay relative to control. It is filed as functional. Particulars: MHOM/IN/80/Dd8, po, 288 h, time 12 day. The gist of the method: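 Female BALB/c mice (20–25 g), 5/group, infected iv with 2 × 10^7 stationary-phase L. donovani promastigotes. Reference drug given orally at 25 mg/kg daily for 5 consecutive days. Sacrificed day 7 post-treatment. Liver and spleen impression smears fixed in methanol, stained with 30% Giemsa for 2 h. Amastigotes/1000 nucleated cells counted and expressed as LDU.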

In data set [16] the test system is Splenocyte. Kind of data set: Immunomodulatory activity in BALB/c mouse infected with Leishmania donovani amastigotes assessed as decrease in IL-10 level in splenocytes supernatants at 25 mg/kg, po for 5 days. It is filed as functional, organism-based. Particulars: time 5.0 day.
The test system of data set [17] is Splenocyte. Kind of data set: Immunomodulatory activity in BALB/c mouse infected with Leishmania donovani amastigotes assessed as decrease in TGF-beta level in splenocytes supernatants at 25 mg/kg, po for 5 days. The note with it: time 5.0 day. It is filed as functional, organism-based.
The test system of data set [18] is Leishmania donovani. Kind of data set: Antileishmanial activity against Leishmania donovani promastigotes assessed as parasite growth inhibition incubated for 72 hrs by Alamar Blue assay. The format is functional, organism-based. In general terms: Alamar Blue is a resazurin reagent that responds to reducing activity.
Data set [19] deals with Leishmania. Kind of data set: Antileishmanial activity against Leishmania. It is filed as functional, organism-based. The gist of the method:
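Antiamastigote assay: J774 murine macrophages in RPMI + 10% FBS, infected 24 h at 37 °C, 5% CO2 with stationary-phase luciferase-transfected L. donovani Dd8 promastigotes (1:8 macrophage:parasite). Infectivity confirmed by Giemsa staining on parallel slides. Compounds then added and incubated 72 h. Read-out by luciferase luminescence. IC50 from four-parameter Hill nonlinear regression of the dose-response.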

The source made the active and inactive calls. No cut-off for these calls is given here. Some results are limits rather than exact numbers.

The inhibition is the drop in the measured response relative to a control, in per cent. Broadly, the CC50 is the concentration giving 50% cytotoxicity. One may read the IC50 as the concentration that gives 50% inhibition. As for `N#Cc1c(N2CCN(c3ccccc3O)CC2)cc(-c2cccs2)oc1=O`, the inhibition at 25 µM in [1] was 84.7%; in data set [3], 81.3%. The inhibition at 50 µM in [2] worked out at 89.3%; in [6] it was 90.2%. Moreover, the CC50 at 72 h in data set [4] is 311 µM. The Activity in data set [5] was above 89%; in [7], “Tde”; in data set [8], “Dose-Dependent Effect”; in data set [11], “Tde”. In addition, the IC50 in data set [9] came out at 15.3 µM. The outcome in data set [10] and in data set [12] was Active.
For orientation: inhibition in vivo means the percentage by which the read-out fell short of the control. In the case of `CCCCCCCCCCCCCCCCOP(=O)([O-])OCC[N+](C)(C)C` [MILTEFOSINE], the outcome in data set [13], in data set [14], in data set [16] and in data set [17] was Active. The inhibition at 25 µM is 91.2% in data set [1] and 99.4% in [3]. Further, the inhibition at 50 µM in data set [2] was 95.3%; in data set [6] it was 99.7%. Moreover, the IC50 in [9] came out at 12.8 µM. For the same molecule, in [15], the inhibition in vivo at 25 mg/kg is above 97%.
Take `c1ccc2[nH]c(-c3ccc(N4CCN(c5ccc(-c6nc7ccccc7[nH]6)cc5)CC4)cc3)nc2c1`: the IC50 in [18] is 410 nM.
In [19], `CCn1nc2cc(N/C(C)=C3/C(=O)C=C(C)OC3=O)ccc2c1Cl` showed a half-maximal inhibitory concentration (IC50) of 2480 nM.
